# Reference: ChEMBL document CHEMBL1153575, “Synthesis and in vitro anticancer activity of 2,4-azolidinedione-acetic acids derivatives” (2009)
# What was measured:
# Type in all cases: functional
# OVCAR-5 = experiment: Cytotoxicity against human OVCAR5 cells assessed as cell growth at 10 uM after 48 hrs by sulforhodamine B assay; details: OVCAR-5, 48 h, read-out: Activity
# In short: (§1)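 Single-dose primary screen at 10^-5 M (final) across a panel of about 60 human tumour cell lines. Cells were inoculated and preincubated 24–48 h, then the compound was added once and incubated a further 48 h. Protein was stained with sulforhodamine B and read spectrophotometrically. Percent growth is given relative to untreated control cells.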
# RPMI-8226 [1] = experiment: Cytotoxicity against human RPMI8226 cells assessed as cell growth at 10 uM after 48 hrs by sulforhodamine B assay; details: RPMI-8226, 48 h, read-out: Activity; in short: as §1
# CCRF-CEM = experiment: Growth inhibition of human CCRF-CEM cells after 48 hrs by sulforhodamine B assay
# In short: (§2)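 Five-concentration assay in about 60 human tumour lines, using 10-fold dilutions from 10^-4 to 10^-8 M with 48 h continuous exposure and an SRB protein endpoint. Percent growth at each level comes from time-zero, untreated-control and treated absorbances. GI50 is 50% lower net protein increase than control. Values beyond the tested range are given as greater or less than the extreme concentration.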
# MOLT-4 = experiment: Growth inhibition of human MOLT4 cells after 48 hrs by sulforhodamine B assay; details: MOLT-4, 48 h; in short: as §2
# RPMI-8226 [2] = experiment: Growth inhibition of human RPMI8226 cells after 48 hrs by sulforhodamine B assay; details: RPMI-8226, 48 h; in short: as §2
# HOP-62 = experiment: Growth inhibition of human HOP62 cells after 48 hrs by sulforhodamine B assay; details: HOP-62, 48 h; in short: as §2
# HOP-92 = experiment: Growth inhibition of human HOP92 cells after 48 hrs by sulforhodamine B assay; details: HOP-92, 48 h; in short: as §2
# NCI-H226 = experiment: Growth inhibition of human NCI-H226 cells after 48 hrs by sulforhodamine B assay; details: NCI-H226, 48 h; in short: as §2
# SN12C = experiment: Growth inhibition of human SN12C cells after 48 hrs by sulforhodamine B assay; in short: as §2
# MDA-MB-231 = experiment: Growth inhibition of human MDA-MB-231 cells after 48 hrs by sulforhodamine B assay; details: MDA-MB-231, 48 h; for TGI: read-out: pTGI (converted); in short: as §2
# [3] = Growth inhibition of human Hs 578T cells after 48 hrs by sulforhodamine B assay; details: for CC50: read-out: pLC50 (the source's name) (converted); for TGI: read-out: pTGI (converted); in short: as §2
# HL-60(TB) = experiment: Growth inhibition of human HL-60(TB) cells after 48 hrs by sulforhodamine B assay; details: HL-60, 48 h
# In short: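 Cells inoculated and preincubated 24–48 h in microtiter plates, then exposed continuously for 48 h to five 10-fold dilutions from 10^-4 to 10^-8 M. End point by sulforhodamine B protein staining, read spectrophotometrically against untreated controls and time-zero absorbance. Percent growth computed per concentration; GI50 taken where [(Ti−Tz)/(C−Tz)]×100 = 50, expressed as log molar value.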
# SR [4] = experiment: Growth inhibition of human SR cells after 48 hrs by sulforhodamine B assay; details: for TGI: read-out: pTGI (converted); in short: as §2
# SF-268 [5] = experiment: Growth inhibition of human SF268 cells after 48 hrs by sulforhodamine B assay; details: SF-268, 48 h; in short: as §2
# SF-539 = experiment: Growth inhibition of human SF539 cells after 48 hrs by sulforhodamine B assay; details: SF-539, 48 h; in short: as §2
# SNB- = experiment: Growth inhibition of human SNB cells after 48 hrs by sulforhodamine B assay; in short: as §2
# U-251 = experiment: Growth inhibition of human U251 cells after 48 hrs by sulforhodamine B assay; details: U-251, 48 h; in short: as §2
# LOX IMVI = experiment: Growth inhibition of human LOXIMVI cells after 48 hrs by sulforhodamine B assay; in short: as §2
# OVCAR-4 = experiment: Growth inhibition of human OVCAR4 cells after 48 hrs by sulforhodamine B assay; details: OVCAR-4, 48 h; in short: as §2
# SK-OV-3 = experiment: Growth inhibition of human SKOV3 cells after 48 hrs by sulforhodamine B assay; details: SK-OV-3, 48 h; in short: as §2
# TK-10 [6] = experiment: Growth inhibition of human TK10 cells after 48 hrs by sulforhodamine B assay; details: TK-10, 48 h; in short: as §2
# PC-3 = experiment: Growth inhibition of human PC3 cells after 48 hrs by sulforhodamine B assay; details: PC-3, 48 h; in short: as §2
# SR [7] = experiment: Cytotoxicity against human SR cells assessed as cell growth at 10 uM after 48 hrs by sulforhodamine B assay; details: read-out: Activity; in short: as §1
# UO-31 = experiment: Cytotoxicity against human UO31 cells assessed as cell growth at 10 uM after 48 hrs by sulforhodamine B assay; details: UO-31, 48 h, read-out: Activity; in short: as §1
# TK-10 [8] = experiment: Cytotoxicity against human TK10 cells assessed as cell growth at 10 uM after 48 hrs by sulforhodamine B assay; details: TK-10, 48 h, read-out: Activity; in short: as §1
# HCT-116 = experiment: Cytotoxicity against human HCT116 cells assessed as cell growth at 10 uM after 48 hrs by sulforhodamine B assay; details: HCT-116, 48 h, read-out: Activity; in short: as §1
# ACHN = experiment: Cytotoxicity against human ACHN cells assessed as cell growth at 10 uM after 48 hrs by sulforhodamine B assay; details: read-out: Activity; in short: as §1
# [9] = Cytotoxicity against human IGROV cells assessed as cell growth at 10 uM after 48 hrs by sulforhodamine B assay; details: read-out: Activity; in short: as §1
# CAKI-1 = experiment: Cytotoxicity against human Caki1 cells assessed as cell growth at 10 uM after 48 hrs by sulforhodamine B assay; details: CAKI-1, 48 h, read-out: Activity; in short: as §1
# NCI-H460 = experiment: Cytotoxicity against human NCI-H460 cells assessed as cell growth at 100 uM after 48 hrs by sulforhodamine B assay; details: NCI-H460, 48 h, read-out: Activity
# In short: (§3)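 Primary one-dose screen on a three-line panel (MCF7 breast, NCI-H460 lung, SF-268 CNS) at 10^-4 M. Cells were preincubated 24–48 h before a single addition of the agent, followed by 48 h incubation. Endpoint was SRB protein staining, reported as percent growth versus untreated controls.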
# MCF7 = experiment: Cytotoxicity against human MCF7 cells assessed as cell growth at 100 uM after 48 hrs by sulforhodamine B assay; details: MCF7, 48 h, read-out: Activity; in short: as §3
# SF-268 [10] = experiment: Cytotoxicity against human SF268 cells assessed as cell growth at 100 uM after 48 hrs by sulforhodamine B assay; details: SF-268, 48 h, read-out: Activity; in short: as §3
# NCI-H23 = experiment: Growth inhibition of human NCI-H23 cells after 48 hrs by sulforhodamine B assay; details: NCI-H23, 48 h; in short: as §2
# A498 = experiment: Growth inhibition of human A498 cells after 48 hrs by sulforhodamine B assay; details: A498, 48 h; in short: as §2
# [11] = read-out: pLC50 (the source's name) (converted)
smiles,measurement,setting,value
COc1ccc(/C=C2\NC(=O)N(CC(=O)Nc3nccs3)C2=O)cc1,growth at 10 µM,OVCAR-5,76.5%
O=C(CN1C(=O)N/C(=C\C=C\c2ccccc2)C1=O)Nc1ccccc1C(F)(F)F,growth at 10 µM,RPMI-8226 [1],26.6%
O=C(CN1C(=O)N/C(=C\c2ccc(Cl)cc2)C1=O)Nc1ccc(Cl)cc1,GI50,CCRF-CEM,14.8 µM
same,LC50,CCRF-CEM,67.6 µM
same,TGI,CCRF-CEM; read-out: pTGI (converted),31.6 µM
same,GI50,MOLT-4,11 µM
same,CC50,MOLT-4; [11],72.4 µM
same,TGI,MOLT-4; read-out: pTGI (converted),28.2 µM
same,GI50,RPMI-8226 [2],20.9 µM
same,LC50,RPMI-8226 [2],> 100 µM
same,TGI,RPMI-8226 [2]; read-out: pTGI (converted),67.6 µM
same,GI50,HOP-62,15.1 µM
same,LC50,HOP-62,> 100 µM
same,TGI,HOP-62; read-out: pTGI (converted),43.7 µM
same,GI50,HOP-92,17.4 µM
same,LC50,HOP-92,> 100 µM
same,TGI,HOP-92; read-out: pTGI (converted),50.1 µM
same,GI50,NCI-H226,15.8 µM
same,CC50,NCI-H226; [11],> 100 µM
same,TGI,NCI-H226; read-out: pTGI (converted),44.7 µM
same,GI50,SN12C,17 µM
same,LC50,SN12C,> 100 µM
same,TGI,SN12C; read-out: pTGI (converted),47.9 µM
same,GI50,MDA-MB-231,16.2 µM
same,LC50,MDA-MB-231,> 100 µM
same,TGI,MDA-MB-231,42.7 µM
same,GI50,[3],10.7 µM
same,CC50,[3],> 100 µM
same,TGI,[3],38 µM
same,GI50,HL-60(TB),19.5 µM
same,CC50,HL-60(TB); [11],> 100 µM
same,TGI,HL-60(TB); read-out: pTGI (converted),46.8 µM
same,GI50,SR [4],7.08 µM
same,LC50,SR [4],> 100 µM
same,TGI,SR [4],67.6 µM
same,GI50,SF-268 [5],10.5 µM
same,CC50,SF-268 [5]; [11],85.1 µM
same,TGI,SF-268 [5]; read-out: pTGI (converted),29.5 µM
same,GI50,SF-539,16.6 µM
same,CC50,SF-539; [11],89.1 µM
same,TGI,SF-539; read-out: pTGI (converted),38.9 µM
same,GI50,SNB-,13.2 µM
same,CC50,SNB-; [11],> 100 µM
same,TGI,SNB-; read-out: pTGI (converted),36.3 µM
same,GI50,U-251,14.8 µM
same,LC50,U-251,60.3 µM
same,TGI,U-251; read-out: pTGI (converted),29.5 µM
same,GI50,LOX IMVI,15.5 µM
same,CC50,LOX IMVI; [11],66.1 µM
same,TGI,LOX IMVI; read-out: pTGI (converted),32.4 µM
same,GI50,OVCAR-4,13.2 µM
same,CC50,OVCAR-4; [11],> 100 µM
same,TGI,OVCAR-4; read-out: pTGI (converted),64.6 µM
same,GI50,SK-OV-3,19.5 µM
same,LC50,SK-OV-3,> 100 µM
same,TGI,SK-OV-3; read-out: pTGI (converted),51.3 µM
same,GI50,TK-10 [6],17 µM
same,CC50,TK-10 [6]; [11],> 100 µM
same,TGI,TK-10 [6]; read-out: pTGI (converted),42.7 µM
same,GI50,PC-3,18.6 µM
same,CC50,PC-3; [11],> 100 µM
same,TGI,PC-3; read-out: pTGI (converted),46.8 µM
NS(=O)(=O)c1ccc(NC(=O)CC2NC(=O)NC2=O)cc1 (stereo not given),growth at 10 µM,SR [7],68.3%
O=C(CN1C(=O)S/C(=C\c2ccc(Cl)cc2)C1=O)Nc1ccccc1C(F)(F)F,growth at 10 µM,UO-31,75.8%
O=C(CN1C(=O)S/C(=C\C=C\c2ccccc2)C1=O)Nc1ccccc1C(F)(F)F,growth at 10 µM,TK-10 [8],62.5%
CN(C)c1ccc(/C=C2\NC(=O)N(CC(=O)Nc3ccccc3C(F)(F)F)C2=O)cc1,growth at 10 µM,HCT-116,31%
CN(C)c1ccc(/C=C2\SC(=O)N(CC(=O)Nc3ccccc3C(F)(F)F)C2=O)cc1,growth at 10 µM,SR [7],45.8%
O=C(CN1C(=O)N/C(=C\c2ccccc2)C1=O)Nc1ccc(Cl)cc1,growth at 10 µM,UO-31,-83.1%
same,growth at 10 µM,ACHN,1.51%
same,growth at 10 µM,[9],-3.51%
NS(=O)(=O)c1ccc(NC(=O)CN2C(=O)CNC2=O)cc1,growth at 10 µM,UO-31,26%
NS(=O)(=O)c1ccc(NC(=O)CC2SC(=O)NC2=O)cc1 (stereo not given),growth at 10 µM,CAKI-1,54.2%
O=C(CN1C(=O)N/C(=C\C=C\c2ccccc2)C1=O)Nc1ccc(Cl)cc1,growth at 100 µM,NCI-H460,17%
same,growth at 100 µM,MCF7,7%
same,growth at 100 µM,SF-268 [10],39%
same,GI50,MDA-MB-231,26.3 µM
same,LC50,MDA-MB-231,> 100 µM
same,TGI,MDA-MB-231,> 100 µM
same,GI50,[3],21.9 µM
same,CC50,[3],> 100 µM
same,TGI,[3],52.5 µM
same,GI50,SR [4],33.9 µM
same,LC50,SR [4],> 100 µM
same,TGI,SR [4],> 100 µM
same,GI50,NCI-H23,31.6 µM
same,LC50,NCI-H23,> 100 µM
same,TGI,NCI-H23; read-out: pTGI (converted),> 100 µM
same,GI50,A498,17.8 µM
same,CC50,A498; [11],77.6 µM
same,TGI,A498; read-out: pTGI (converted),37.2 µM
